From ChEMBL document CHEMBL1144256, “Potent Kv1.3 inhibitors from correolide-modification of the C18 position” (Bioorg Med Chem Lett, 2005)

Tests used:
[1] = target: T1, Potassium voltage-gated channel subfamily A member 3 (Homo sapiens, UniProt P22001); assay: Inhibitory activity against voltage-gated potassium channel subunit Kv1.3 of human T cells; type: functional, cell-based, T-cell
[2] = target: T1, Potassium voltage-gated channel subfamily A member 3; assay: Inhibition of voltage-gated potassium channel subunit Kv1.3 in chinese hamster ovary cells; type: functional, cell-based
Method in brief: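 Depolarization-induced ⁸⁶Rb⁺ efflux measured in CHO cells stably transfected with human Kv1.3 channel (Rb_Kv functional assay), with short compound incubation; IC50 reported.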

[3] = target: T1, Potassium voltage-gated channel subfamily A member 3; assay: Relative T cell IC50 compared to IC50 for correolide assay; type: functional, cell-based
Method in brief: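 Ratio of correolide IC50 to compound IC50 in the anti-CD3-stimulated human peripheral blood T cell proliferation assay; a larger value means greater potency.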

[4] = target: T1, Potassium voltage-gated channel subfamily A member 3; assay: Inhibitory activity against voltage-gated potassium channel subunit Kv1.3; type: functional

T1 sequence (P22001 whole entry): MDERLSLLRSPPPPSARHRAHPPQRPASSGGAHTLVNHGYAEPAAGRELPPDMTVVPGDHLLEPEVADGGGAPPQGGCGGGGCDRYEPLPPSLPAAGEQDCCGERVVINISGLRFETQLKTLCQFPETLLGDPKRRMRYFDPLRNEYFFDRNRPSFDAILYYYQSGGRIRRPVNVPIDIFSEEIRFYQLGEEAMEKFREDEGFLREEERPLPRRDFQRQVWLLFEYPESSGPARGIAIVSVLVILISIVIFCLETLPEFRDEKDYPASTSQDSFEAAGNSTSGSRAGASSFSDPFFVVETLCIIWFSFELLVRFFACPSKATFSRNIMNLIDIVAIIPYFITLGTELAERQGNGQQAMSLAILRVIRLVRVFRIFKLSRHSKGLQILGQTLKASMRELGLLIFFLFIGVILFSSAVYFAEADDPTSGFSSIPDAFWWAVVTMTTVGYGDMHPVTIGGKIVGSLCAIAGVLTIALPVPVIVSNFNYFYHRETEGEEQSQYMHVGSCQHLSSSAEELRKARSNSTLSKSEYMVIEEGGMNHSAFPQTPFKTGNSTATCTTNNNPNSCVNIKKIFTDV

CC(=O)O[C@H]1C2[C@@](C)(CCC3C(O)(CCc4ccccc4C(F)(F)F)C(C)=C[C@@H](OC(C)=O)[C@@]32C)C2C=CCOC[C@]2([C@@H](C)OC(C)=O)[C@H]1OC(C)=O (stereo partly drawn)
IC50 [1]: 1840 nM | IC50 [2]: 87 nM | Ratio [3]: 0.1

COc1ccccc1CCC1(O)C(C)=C[C@@H](OC(C)=O)[C@@]2(C)C1CC[C@]1(C)C2[C@H](OC(C)=O)[C@H](OC(C)=O)[C@@]2([C@@H](C)OC(C)=O)COCC=CC12 (stereo partly drawn)
IC50 [1]: 142 nM | IC50 [2]: 14 nM | Ratio [3]: 1.3

CCOc1ccccc1CCC1(O)C(C)=C[C@@H](OC(C)=O)[C@@]2(C)C1CC[C@]1(C)C2[C@H](OC(C)=O)[C@H](OC(C)=O)[C@@]2([C@@H](C)OC(C)=O)COCC=CC12 (stereo partly drawn)
IC50 [1]: 80 nM | IC50 [2]: 34 nM | Ratio [3]: 2.3

CC(=O)O[C@H]1C2[C@@](C)(CCC3C(O)(CCCCc4ccccc4)C(C)=C[C@@H](OC(C)=O)[C@@]32C)C2C=CCOC[C@]2([C@@H](C)OC(C)=O)[C@H]1OC(C)=O (stereo partly drawn)
IC50 [2]: 270 nM

CC(=O)O[C@H]1C2[C@@](C)(CCC3C(O)(CC(C)(C)c4ccccc4)C(C)=C[C@@H](OC(C)=O)[C@@]32C)C2C=CCOC[C@]2([C@@H](C)OC(C)=O)[C@H]1OC(C)=O (stereo partly drawn)
IC50 [1]: 184 nM | IC50 [2]: 19 nM | Ratio [3]: 1

CCOc1ccccc1[C@H](C)CC1(O)C(C)=C[C@@H](OC(C)=O)[C@@]2(C)C1CC[C@]1(C)C2[C@H](OC(C)=O)[C@H](OC(C)=O)[C@@]2([C@@H](C)OC(C)=O)COCC=CC12 (stereo partly drawn)
IC50 [1]: 12.3 nM | IC50 [2]: 37 nM | Ratio [3]: 15

COc1ccc(CCC2(O)C(C)=C[C@@H](OC(C)=O)[C@@]3(C)C2CC[C@]2(C)C3[C@H](OC(C)=O)[C@H](OC(C)=O)[C@@]3([C@@H](C)OC(C)=O)COCC=CC23)cc1 (stereo partly drawn)
IC50 [2]: 130 nM

CC(=O)O[C@H]1C2[C@@](C)(CCC3C(O)(CCCc4ccccc4)C(C)=C[C@@H](OC(C)=O)[C@@]32C)C2C=CCOC[C@]2([C@@H](C)OC(C)=O)[C@H]1OC(C)=O (stereo partly drawn)
IC50 [2]: 150 nM

COc1ccccc1[C@H](C)C[C@]1(O)C(C)=C[C@@H](OC(C)=O)[C@]2(C)C3[C@H](OC(C)=O)[C@H](OC(C)=O)[C@@]4([C@@H](C)OC(C)=O)COCC=CC4[C@]3(C)CCC21 (stereo partly drawn)
IC50 [1]: 25.6 nM | IC50 [2]: 19 nM | Ratio [3]: 7.2

CC(=O)O[C@H]1C2[C@@](C)(CCC3C(O)(CCc4ccccc4F)C(C)=C[C@@H](OC(C)=O)[C@@]32C)C2C=CCOC[C@]2([C@@H](C)OC(C)=O)[C@H]1OC(C)=O (stereo partly drawn)
IC50 [1]: 245 nM | IC50 [2]: 74 nM | Ratio [3]: 0.75

CC(=O)O[C@H]1C2[C@@](C)(CCC3C(O)(CCc4ccccc4O)C(C)=C[C@@H](OC(C)=O)[C@@]32C)C2C=CCOC[C@]2([C@@H](C)OC(C)=O)[C@H]1OC(C)=O (stereo partly drawn)
IC50 [1]: 428 nM | IC50 [2]: 26 nM | Ratio [3]: 0.43

C=C(C[C@]1(O)C(C)=C[C@@H](OC(C)=O)[C@]2(C)C3[C@H](OC(C)=O)[C@H](OC(C)=O)[C@@]4([C@@H](C)OC(C)=O)COCC=CC4[C@]3(C)CCC21)c1ccccc1 (stereo partly drawn)
IC50 [1]: 131 nM | IC50 [2]: 19 nM | Ratio [3]: 1.4

CCc1ccccc1[C@H](CC)CC1(O)C(C)=C[C@@H](OC(C)=O)[C@@]2(C)C1CC[C@]1(C)C2[C@H](OC(C)=O)[C@H](OC(C)=O)[C@@]2([C@@H](C)OC(C)=O)COCC=CC12 (stereo partly drawn)
IC50 [2]: 12 nM

C=C(CC1(O)C(C)=C[C@@H](OC(C)=O)[C@@]2(C)C1CC[C@]1(C)C2[C@H](OC(C)=O)[C@H](OC(C)=O)[C@@]2([C@@H](C)OC(C)=O)COCC=CC12)c1ccccc1[S+](C)[O-] (stereo in doubt; 34)
IC50 [2]: 145 nM

CC[C@H](CC1(O)C(C)=C[C@@H](OC(C)=O)[C@@]2(C)C1CC[C@]1(C)C2[C@H](OC(C)=O)[C@H](OC(C)=O)[C@@]2([C@@H](C)OC(C)=O)COCC=CC12)c1ccccc1OC (stereo partly drawn)
IC50 [1]: 29.2 nM | IC50 [2]: 28 nM | Ratio [3]: 6.3

CC(=O)O[C@H]1C2[C@@](C)(CCC3C(O)(CCc4ccccc4C)C(C)=C[C@@H](OC(C)=O)[C@@]32C)C2C=CCOC[C@]2([C@@H](C)OC(C)=O)[C@H]1OC(C)=O (stereo partly drawn)
IC50 [1]: 194 nM | IC50 [2]: 41 nM | Ratio [3]: 0.95

C=C(CC1(O)C(C)=C[C@@H](OC(C)=O)[C@@]2(C)C1CC[C@]1(C)C2[C@H](OC(C)=O)[C@H](OC(C)=O)[C@@]2([C@@H](C)OC(C)=O)COCC=CC12)c1ccccc1SC (stereo partly drawn)
IC50 [1]: 14.7 nM | IC50 [2]: 14 nM | Ratio [3]: 12.5

CCc1ccccc1[C@H](C)CC1(O)C(C)=C[C@@H](OC(C)=O)[C@@]2(C)C1CC[C@]1(C)C2[C@H](OC(C)=O)[C@H](OC(C)=O)[C@@]2([C@@H](C)OC(C)=O)COCC=CC12 (stereo partly drawn)
IC50 [1]: 36.8 nM | IC50 [2]: 28 nM | Ratio [3]: 5

COc1cccc(CCC2(O)C(C)=C[C@@H](OC(C)=O)[C@@]3(C)C2CC[C@]2(C)C3[C@H](OC(C)=O)[C@H](OC(C)=O)[C@@]3([C@@H](C)OC(C)=O)COCC=CC23)c1 (stereo partly drawn)
IC50 [1]: 1310 nM | IC50 [2]: 24 nM | Ratio [3]: 0.14

C=CC[C@H](CC1(O)C(C)=C[C@@H](OC(C)=O)[C@@]2(C)C1CC[C@]1(C)C2[C@H](OC(C)=O)[C@H](OC(C)=O)[C@@]2([C@@H](C)OC(C)=O)COCC=CC12)c1ccccc1CC (stereo partly drawn)
IC50 [2]: 48 nM

COC(=O)C12O[C@@H]1C(=O)CC1(O)C3CC[C@]4(C)C([C@H](OC(C)=O)[C@H](OC(C)=O)[C@@]5([C@@H](C)OC(C)=O)COCC=CC45)[C@@]3(C)[C@H](OC(C)=O)[C@H](OC(C)=O)[C@]12C (stereo partly drawn)
IC50 [4]: 35 nM

C=CC[C@H](CC1(O)C(C)=C[C@@H](OC(C)=O)[C@@]2(C)C1CC[C@]1(C)C2[C@H](OC(C)=O)[C@H](OC(C)=O)[C@@]2([C@@H](C)OC(C)=O)COCC=CC12)c1ccccc1OC (stereo partly drawn)
IC50 [1]: 32.9 nM | IC50 [2]: 21 nM | Ratio [3]: 5.6

C=CC1(O)C(C)=C[C@@H](OC(C)=O)[C@@]2(C)C1CC[C@]1(C)C2[C@H](OC(C)=O)[C@H](OC(C)=O)[C@@]2([C@@H](C)OC(C)=O)COCC=CC12 (stereo partly drawn)
IC50 [2]: 1810 nM

C=CCCC1(O)C(C)=C[C@@H](OC(C)=O)[C@@]2(C)C1CC[C@]1(C)C2[C@H](OC(C)=O)[C@H](OC(C)=O)[C@@]2([C@@H](C)OC(C)=O)COCC=CC12 (stereo partly drawn)
IC50 [2]: 664 nM

C=C(CC1(O)C(C)=C[C@@H](OC(C)=O)[C@@]2(C)C1CC[C@]1(C)C2[C@H](OC(C)=O)[C@H](OC(C)=O)[C@@]2([C@@H](C)OC(C)=O)COCC=CC12)c1ccccc1SCC (stereo partly drawn)
IC50 [1]: 31.7 nM | IC50 [2]: 17 nM | Ratio [3]: 5.8

C=C(CC1(O)C(C)=C[C@@H](OC(C)=O)[C@@]2(C)C1CC[C@]1(C)C2[C@H](OC(C)=O)[C@H](OC(C)=O)[C@@]2([C@@H](C)OC(C)=O)COCC=CC12)c1ccccc1CC (stereo partly drawn)
IC50 [1]: 25.5 nM | IC50 [2]: 44 nM | Ratio [3]: 7.2

C=C(CC1(O)C(C)=C[C@@H](OC(C)=O)[C@@]2(C)C1CC[C@]1(C)C2[C@H](OC(C)=O)[C@H](OC(C)=O)[C@@]2([C@@H](C)OC(C)=O)COCC=CC12)c1ccccc1S(=O)OC (stereo partly drawn)
IC50 [2]: 352 nM

CC(=O)O[C@H]1C2[C@@](C)(CCC3C(O)(CCc4ccccc4)C(C)=C[C@@H](OC(C)=O)[C@@]32C)C2C=CCOC[C@]2([C@@H](C)OC(C)=O)[C@H]1OC(C)=O (stereo partly drawn)
IC50 [1]: 460 nM | IC50 [2]: 26 nM | Ratio [3]: 0.4

CC(=O)O[C@H]1C2[C@@](C)(CCC3C(O)(C(C)Cc4ccccc4)C(C)=C[C@@H](OC(C)=O)[C@@]32C)C2C=CCOC[C@]2([C@@H](C)OC(C)=O)[C@H]1OC(C)=O (stereo partly drawn)
IC50 [2]: 200 nM

CC(=O)O[C@H]1C2[C@@](C)(CCC3C(O)(CCC=C(C)C)C(C)=C[C@@H](OC(C)=O)[C@@]32C)C2C=CCOC[C@]2([C@@H](C)OC(C)=O)[C@H]1OC(C)=O (stereo partly drawn)
IC50 [2]: 21 nM

C=C1C[C@@]2(O)C3CC[C@]4(C)C([C@H](OC(C)=O)[C@H](OC(C)=O)[C@@]5([C@@H](C)OC(C)=O)COC(=O)C=CC45)[C@@]3(C)[C@H](OC(C)=O)[C@H](OC(C)=O)[C@@]2(C)C2(C(=O)OC)O[C@H]12 (stereo partly drawn) [CORRELOID]
IC50 [1]: 184 nM | IC50 [2]: 100 nM

CC(=O)O[C@H]1C2[C@@](C)(CCC3C(O)(C[C@@H](C)c4ccccc4)C(C)=C[C@@H](OC(C)=O)[C@@]32C)C2C=CCOC[C@]2([C@@H](C)OC(C)=O)[C@H]1OC(C)=O (stereo partly drawn)
IC50 [1]: 102 nM | IC50 [2]: 12 nM | Ratio [3]: 1.8

C=C(CC1(O)C(C)=C[C@@H](OC(C)=O)[C@@]2(C)C1CC[C@]1(C)C2[C@H](OC(C)=O)[C@H](OC(C)=O)[C@@]2([C@@H](C)OC(C)=O)COCC=CC12)c1ccccc1[S+](C)[O-] (stereo in doubt; 35)
IC50 [2]: 259 nM

CC(=O)O[C@H]1C2[C@@](C)(CCC3C(=O)C(C)=C[C@@H](OC(C)=O)[C@@]32C)C2C=CCOC[C@]2([C@@H](C)OC(C)=O)[C@H]1OC(C)=O (stereo partly drawn)
IC50 [4]: 5600 nM

CC(=O)O[C@H]1C2[C@@](C)(CCC3C(O)(c4ccccc4)C(C)=C[C@@H](OC(C)=O)[C@@]32C)C2C=CCOC[C@]2([C@@H](C)OC(C)=O)[C@H]1OC(C)=O (stereo partly drawn)
IC50 [2]: 2000 nM

C=C(CC1(O)C(C)=C[C@@H](OC(C)=O)[C@@]2(C)C1CC[C@]1(C)C2[C@H](OC(C)=O)[C@H](OC(C)=O)[C@@]2([C@@H](C)OC(C)=O)COCC=CC12)c1ccccc1OC (stereo partly drawn)
IC50 [1]: 51.1 nM | IC50 [2]: 11 nM | Ratio [3]: 3.6

CC(=O)O[C@H]1C2[C@@](C)(CCC3C(O)(Cc4ccccc4)C(C)=C[C@@H](OC(C)=O)[C@@]32C)C2C=CCOC[C@]2([C@@H](C)OC(C)=O)[C@H]1OC(C)=O (stereo partly drawn)
IC50 [2]: 380 nM

C=CCC1(O)C(C)=C[C@@H](OC(C)=O)[C@@]2(C)C1CC[C@]1(C)C2[C@H](OC(C)=O)[C@H](OC(C)=O)[C@@]2([C@@H](C)OC(C)=O)COCC=CC12 (stereo partly drawn)
IC50 [2]: 143 nM

CC(=O)Oc1ccccc1CCC1(O)C(C)=C[C@@H](OC(C)=O)[C@@]2(C)C1CC[C@]1(C)C2[C@H](OC(C)=O)[C@H](OC(C)=O)[C@@]2([C@@H](C)OC(C)=O)COCC=CC12 (stereo partly drawn)
IC50 [2]: 31 nM

CC(=O)O[C@H]1C2[C@@](C)(CCC3C(O)(C[C@H](C)c4ccccc4)C(C)=C[C@@H](OC(C)=O)[C@@]32C)C2C=CCOC[C@]2([C@@H](C)OC(C)=O)[C@H]1OC(C)=O (stereo partly drawn)
IC50 [1]: 613 nM | IC50 [2]: 120 nM | Ratio [3]: 0.3
